Measurements: ChEMBL document CHEMBL1122046, “Quaternary heterocyclylamino beta-lactams: a generic alternative to the classical acylamino side chain” (1982)
≈ marks a conversion by molar mass, not a printed value.

How the values were obtained:
Type in all cases: functional
Escherichia coli = assay: MIC against aerobic organism Escherichia coli strain 2891; conditions: Escherichia coli; read-out: MIC
Method in brief: (§1)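 Agar-dilution MIC in µg/mL against aerobic bacterial strains on tryptocase soy agar, with inoculum applied as spots. Most series used 10^5 cfu per spot, and a later series used 10^4 cfu per spot. In some tables, footnoted strains were instead tested on Mueller-Hinton or nutrient agar. β-Lactamase-producing strains are flagged.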

Klebsiella aerogenes = assay: Minimum inhibitory concentration against aerobic organism Enterobacter aerogenes strain 2828; method in brief: as §1
Enterobacter cloacae = assay: Minimum inhibitory concentration against aerobic organism Enterobacter cloacae strain 2646; conditions: Enterobacter cloacae; read-out: MIC; method in brief: as §1
Klebsiella pneumoniae = assay: Minimum inhibitory concentration against aerobic organism Klebsiella pneumoniae strain 4005; method in brief: as §1
Morganella morganii = assay: Minimum inhibitory concentration against aerobic organism Morganella morganii strain 2833; conditions: Morganella morganii; read-out: MIC; method in brief: as §1
Pseudomonas aeruginosa = assay: Minimum inhibitory concentration against aerobic organism Pseudomonas aeruginosa strain 2835; method in brief: as §1
Proteus mirabilis = assay: Minimum inhibitory concentration against aerobic organism Proteus mirabilis strain 2830; conditions: Proteus mirabilis; read-out: MIC; method in brief: as §1
Proteus vulgaris = assay: Minimum inhibitory concentration against aerobic organism Proteus vulgaris strain 2829; conditions: Proteus vulgaris; read-out: MIC; method in brief: as §1
Salmonella = assay: Minimum inhibitory concentration against aerobic organism Salmonella strain 3860; method in brief: as §1
Staphylococcus aureus [1] = assay: Minimum inhibitory concentration against aerobic organism Staphylococcus aureus strain 2865; method in brief: as §1
Staphylococcus aureus [2] = assay: Minimum inhibitory concentration against aerobic organism Staphylococcus aureus strain 2868; conditions: Staphylococcus aureus; read-out: MIC; method in brief: as §1
Enterococcus faecalis = assay: Minimum inhibitory concentration against aerobic organism Streptococcus faecalis strain 2864; method in brief: as §1

Row | MIC (Escherichia coli) [µg/mL] | MIC (Klebsiella aerogenes) [µg/mL] | MIC (Enterobacter cloacae) [µg/mL] | MIC (Klebsiella pneumoniae) [µg/mL] | MIC (Morganella morganii) [µg/mL] | MIC (Pseudomonas aeruginosa) [µg/mL] | MIC (Proteus mirabilis) [µg/mL] | MIC (Proteus vulgaris) [µg/mL] | MIC (Salmonella) [µg/mL] | MIC (Staphylococcus aureus [1]) [µg/mL] | MIC (Staphylococcus aureus [2]) [µg/mL] | MIC (Enterococcus faecalis) [µg/mL] | SMILES
1 | < 0.06 | 1 (≈ 1.95 µM) | 0.125 (≈ 0.243 µM) | 8 (≈ 15.6 µM) | 32 (≈ 62.3 µM) | > 128 | 64 (≈ 125 µM) | 0.25 (≈ 0.487 µM) | 4 (≈ 7.79 µM) | 0.5 (≈ 0.974 µM) | 1 (≈ 1.95 µM) | 128 (≈ 249 µM) | Cn1nnnc1SCC1=C(C(=O)[O-])N2C(=O)[C@@H](Nc3cc[n+](Cc4ccc(F)cc4)cc3)[C@H]2SC1
2 | 1 (≈ 1.99 µM) | > 128 | 4 (≈ 7.97 µM) | > 128 | > 128 | > 128 | > 128 | 8 (≈ 15.9 µM) | 4 (≈ 7.97 µM) | 1 (≈ 1.99 µM) | 4 (≈ 7.97 µM) | > 128 | CCOC(=S)SCC1=C(C(=O)[O-])N2C(=O)[C@@H](Nc3cc[n+](Cc4ccccc4)cc3)[C@H]2SC1
3 | 0.25 (≈ 0.622 µM) | 8 (≈ 19.9 µM) | 4 (≈ 9.95 µM) | 64 (≈ 159 µM) | > 128 | > 128 | > 128 | < 0.125 | 128 (≈ 319 µM) | 2 (≈ 4.98 µM) | 128 (≈ 319 µM) | > 128 | O=C([O-])C1=C(Cl)CS[C@@H]2[C@H](Nc3cc[n+](Cc4ccccc4)cc3)C(=O)N12
4 | 0.25 (≈ 0.592 µM) | 8 (≈ 18.9 µM) | 1 (≈ 2.37 µM) | 64 (≈ 151 µM) | > 128 | > 128 | > 128 | < 0.06 | 1 (≈ 2.37 µM) | 0.5 (≈ 1.18 µM) | 2 (≈ 4.73 µM) | > 128 | [N-]=[N+]=NCC1=C(C(=O)[O-])N2C(=O)[C@@H](Nc3cc[n+](Cc4ccccc4)cc3)[C@H]2SC1
5 | < 0.125 | 0.5 | 0.05 | 1 | 16 | 128 | 64 | < 0.125 | 0.25 | 1 | 4 | > 128 | O=C([O-])CSc1nnc(SCC2=C(C(=O)[O-])N3C(=O)[C@@H](Nc4cc[n+](Cc5ccccc5)cc4)[C@H]3SC2)s1.[Na+]
6 | 128 (≈ 192 µM) | > 128 | > 128 | > 128 | > 128 | > 128 | > 128 | > 128 | > 128 | 128 (≈ 192 µM) | > 128 | > 128 | Cn1nnnc1SCC1=C(C(=O)[O-])N2C(=O)[C@@H](Nc3cc[n+](COCC(Cl)(Cl)Cl)cc3C(=O)OC(C)(C)C)[C@H]2SC1
7 | 0.5 (≈ 1.26 µM) | 128 (≈ 322 µM) | 1 (≈ 2.52 µM) | > 128 | > 128 | > 128 | > 128 | < 0.06 | > 128 | 0.5 (≈ 1.26 µM) | 16 (≈ 40.3 µM) | > 128 | O=C([O-])C1=C(CO)CS[C@@H]2[C@H](Nc3cc[n+](Cc4ccccc4)cc3)C(=O)N12
8 | 128 | > 128 | > 128 | > 128 | > 128 | > 128 | > 128 | 16 | > 128 | 64 | > 128 | > 128 | Cc1nnc(SCC2=C(C(=O)[O-])N3C(=O)[C@@H](Nc4cc[n+](COCC(Cl)(Cl)Cl)cc4C(=O)[O-])[C@H]3SC2)s1.[Na+]
9 | < 0.06 | 0.5 (≈ 0.905 µM) | 0.25 (≈ 0.452 µM) | 4 (≈ 7.24 µM) | 64 (≈ 116 µM) | > 128 | 128 (≈ 232 µM) | 0.125 (≈ 0.226 µM) | 2 (≈ 3.62 µM) | 0.5 (≈ 0.905 µM) | 4 (≈ 7.24 µM) | 128 (≈ 232 µM) | CN(C)CCn1nnnc1SCC1=C(C(=O)[O-])N2C(=O)[C@@H](Nc3cc[n+](Cc4ccccc4)cc3)[C@H]2SC1
10 | > 128 | 8 (≈ 19.3 µM) | > 128 | 0.25 (≈ 0.602 µM) | > 128 | > 128 | 16 (≈ 38.5 µM) | > 128 | 0.5 (≈ 1.2 µM) | 0.25 (≈ 0.602 µM) | 4 (≈ 9.63 µM) | 64 (≈ 154 µM) | O=C(Cc1cccs1)N[C@@H]1C(=O)N2C(C(=O)[O-])=C(C[n+]3ccccc3)CS[C@H]12 [CEPHALORIDINE]
